Source: ChEMBL document CHEMBL1134679, “Exploiting subsite S1 of trypsin-like serine proteases for selectivity: potent and selective inhibitors of urokinase-type plasminogen activator” (J Med Chem, 2001)

Experiments:
[1] = biological target: Tissue-type plasminogen activator (Homo sapiens, UniProt P00750); assay: The compound was tested for inhibition of human tissue plasminogen activator
[2] = biological target: Urokinase-type plasminogen activator (Homo sapiens, UniProt P00749); assay: The compound was tested for inhibition of human urokinase type plasminogen activator (microPa)
Plasma kallikrein = Plasma kallikrein (Homo sapiens, UniProt P03952); assay: The compound was tested for inhibition of human p-kallikrein
Chain of Plasma kallikrein (P03952 20-390 limits assumed): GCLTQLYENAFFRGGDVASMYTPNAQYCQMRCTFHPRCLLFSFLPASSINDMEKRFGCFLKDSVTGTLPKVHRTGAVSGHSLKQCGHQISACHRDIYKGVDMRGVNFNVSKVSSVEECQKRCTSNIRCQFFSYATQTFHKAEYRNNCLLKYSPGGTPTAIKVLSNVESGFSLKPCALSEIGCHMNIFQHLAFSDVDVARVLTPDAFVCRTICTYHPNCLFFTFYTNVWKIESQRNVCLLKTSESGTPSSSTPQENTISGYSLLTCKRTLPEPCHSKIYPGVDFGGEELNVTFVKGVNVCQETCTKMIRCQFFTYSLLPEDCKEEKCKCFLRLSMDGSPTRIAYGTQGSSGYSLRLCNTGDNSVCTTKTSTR
Chain of Plasma kallikrein (P03952 391-638 limits assumed): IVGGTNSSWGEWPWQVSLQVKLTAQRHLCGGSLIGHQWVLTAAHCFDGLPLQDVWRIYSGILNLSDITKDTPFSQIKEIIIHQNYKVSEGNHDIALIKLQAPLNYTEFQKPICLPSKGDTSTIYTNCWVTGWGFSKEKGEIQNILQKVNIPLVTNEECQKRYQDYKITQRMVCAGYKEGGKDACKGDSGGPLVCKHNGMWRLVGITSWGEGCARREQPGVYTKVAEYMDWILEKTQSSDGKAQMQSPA

Prothrombin = Prothrombin (Homo sapiens, UniProt P00734); assay: The compound was tested for inhibition of human thrombin
Coagulation factor X = Coagulation factor X (Homo sapiens, UniProt P00742); assay: Binding affinity against human coagulation factor X
Chain of Coagulation factor X (P00742 41-179 limits assumed): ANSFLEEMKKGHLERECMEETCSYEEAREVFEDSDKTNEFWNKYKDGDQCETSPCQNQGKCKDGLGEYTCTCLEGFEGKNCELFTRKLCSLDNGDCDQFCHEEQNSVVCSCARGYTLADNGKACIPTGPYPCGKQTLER
Chain of Coagulation factor X (P00742 235-488 limits assumed): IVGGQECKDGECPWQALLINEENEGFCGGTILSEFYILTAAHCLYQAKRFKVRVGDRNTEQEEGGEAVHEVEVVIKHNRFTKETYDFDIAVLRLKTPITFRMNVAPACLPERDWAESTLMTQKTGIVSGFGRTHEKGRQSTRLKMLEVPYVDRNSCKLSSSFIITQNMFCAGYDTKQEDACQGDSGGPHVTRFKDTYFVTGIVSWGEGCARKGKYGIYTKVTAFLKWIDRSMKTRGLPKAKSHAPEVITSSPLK

Trypsin = Trypsin (Homo sapiens, UniProt P07477+P07478+P35030); assay: The compound was tested for inhibition of human trypsin; format: protein assay
Coagulation factor VII = biological target: T1, Coagulation factor VII (Homo sapiens, UniProt P08709); assay: The compound was tested for inhibition of human coagulation factor VII
T1 sequence (P08709 whole entry): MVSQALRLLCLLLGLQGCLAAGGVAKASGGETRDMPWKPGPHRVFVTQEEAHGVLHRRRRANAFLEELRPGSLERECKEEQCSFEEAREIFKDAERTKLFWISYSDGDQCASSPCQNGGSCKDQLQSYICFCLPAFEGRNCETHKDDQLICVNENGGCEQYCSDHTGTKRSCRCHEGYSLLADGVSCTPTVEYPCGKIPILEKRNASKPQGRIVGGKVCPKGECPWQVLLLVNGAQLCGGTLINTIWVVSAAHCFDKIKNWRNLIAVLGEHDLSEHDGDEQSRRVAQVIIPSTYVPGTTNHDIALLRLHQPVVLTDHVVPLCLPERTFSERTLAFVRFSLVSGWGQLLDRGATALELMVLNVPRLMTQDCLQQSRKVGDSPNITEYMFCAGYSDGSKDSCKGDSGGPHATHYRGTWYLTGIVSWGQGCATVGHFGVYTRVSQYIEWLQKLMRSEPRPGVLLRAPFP

[3] = Volume of distribution in Sprague-Dawley Rat (Wt 286) was determined after iv administration at a dose of 1 mg/kg; format: ADME, organism-based; set-up: dose 1 mg/kg, route intravenous; conditions: in vivo, read-out: Vc
Method in brief: (§1)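 Male Sprague-Dawley rats, three per group, received a single IV tail-vein bolus in 40% PEG400/H2O (1 or 2 mg/mL). Jugular blood was drawn into heparin at several times up to 24 h. Plasma was held at −80 °C, then assayed by LC-MS/MS against standard curves of 1–10000 ng/mL (LOQ 6 ng/mL). Parameters are mean ± SD; AUC runs 0 to infinity; volume of distribution is central compartment.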

[4] = terminal half-life in Sprague-Dawley Rat (Wt 286) was determined after iv administration at a dose of 1 mg/kg; format: ADME, organism-based; set-up: dose 1 mg/kg, route intravenous; conditions: in vivo; method in brief: as §1
[5] = mean residence time in Sprague-Dawley Rat (Wt 286) was determined after iv administration at a dose of 1 mg/kg; format: ADME, organism-based; set-up: dose 1 mg/kg, route intravenous; conditions: in vivo; method in brief: as §1
[6] = Plasma clearance of compound in Sprague-Dawley Rat (Wt 286) was determined after iv administration at a dose of 1 mg/kg; format: ADME, organism-based; set-up: dose 1 mg/kg, route intravenous; conditions: read-out: Clp; method in brief: as §1
[7] = Volume of distribution at steady state in Sprague-Dawley Rat (Wt 286) was determined after iv administration at a dose of 1 mg/kg; format: ADME, organism-based; set-up: dose 1 mg/kg, route intravenous; conditions: in vivo, read-out: Vss; method in brief: as §1
Rattus norvegicus [8] = assay: Area undercurve in Sprague-Dawley Rat (Wt 286) was determined after iv administration at a dose of 1 mg/kg; format: ADME, organism-based; set-up: dose 1 mg/kg, route intravenous; conditions: in vivo; method in brief: as §1
Rattus norvegicus [9] = assay: Integrated area under the plasma concentration in Sprague-Dawley Rat (Wt 294) was determined after iv administration at a dose of 2 mg/kg; format: ADME, organism-based; set-up: dose 2 mg/kg, route intravenous; conditions: in vivo; method in brief: as §1
[10] = Plasma clearance of compound in Sprague-Dawley Rat (Wt 294) was determined after iv administration at a dose of 2 mg/kg; format: ADME, organism-based; set-up: dose 2 mg/kg, route intravenous; conditions: read-out: Clp; method in brief: as §1
[11] = terminal half-life in Sprague-Dawley Rat (Wt 294) was determined after iv administration at a dose of 2 mg/kg; format: ADME, organism-based; set-up: dose 2 mg/kg, route intravenous; conditions: in vivo; method in brief: as §1
[12] = Mean residence time of compound in Sprague-Dawley Rat (Wt 294) was determined after iv administration at a dose of 2 mg/kg; format: ADME, organism-based; set-up: dose 2 mg/kg, route intravenous; conditions: in vivo; method in brief: as §1
[13] = Volume of distribution in Sprague-Dawley Rat (Wt 294) was determined after iv administration at a dose of 2 mg/kg; format: ADME, organism-based; set-up: dose 2 mg/kg, route intravenous; conditions: in vivo, read-out: Vc; method in brief: as §1
[14] = Volume of distribution at steady state in Sprague-Dawley Rat (Wt 294) was determined after iv administration at a dose of 2 mg/kg; format: ADME, organism-based; set-up: dose 2 mg/kg, route intravenous; conditions: in vivo, read-out: Vss; method in brief: as §1

Chain of Tissue-type plasminogen activator (P00750 whole entry): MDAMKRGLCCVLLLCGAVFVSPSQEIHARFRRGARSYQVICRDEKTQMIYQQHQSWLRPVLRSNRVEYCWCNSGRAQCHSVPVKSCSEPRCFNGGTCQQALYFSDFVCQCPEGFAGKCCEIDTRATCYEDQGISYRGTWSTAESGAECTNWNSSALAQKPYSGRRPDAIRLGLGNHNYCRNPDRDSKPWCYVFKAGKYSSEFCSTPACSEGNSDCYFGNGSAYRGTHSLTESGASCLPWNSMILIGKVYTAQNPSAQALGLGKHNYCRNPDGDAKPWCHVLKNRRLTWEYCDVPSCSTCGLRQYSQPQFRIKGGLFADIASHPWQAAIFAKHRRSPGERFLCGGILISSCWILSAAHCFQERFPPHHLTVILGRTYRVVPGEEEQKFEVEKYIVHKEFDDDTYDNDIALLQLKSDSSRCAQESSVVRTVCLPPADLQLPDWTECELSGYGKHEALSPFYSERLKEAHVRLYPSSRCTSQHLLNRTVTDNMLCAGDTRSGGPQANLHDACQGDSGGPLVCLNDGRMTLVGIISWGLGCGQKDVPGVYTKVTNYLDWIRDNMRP

| SMILES | Ki [2] | Ki (Plasma kallikrein) | Ki (Prothrombin) | Ki (Coagulation factor X) | Ki (Trypsin) | Ki (Coagulation factor VII) | also measured |
| --- | --- | --- | --- | --- | --- | --- | --- |
| Cc1cc2[nH]c(-c3cccc(-c4ccccc4)c3O)cc2cc1C(=N)N | 0.1 µM | 4.8 µM | > 75 µM | > 75 µM | 1.6 µM | 7 µM | Ki [1]: 39 µM |
| N=C(N)c1ccc2[nH]c(-c3cccc(-c4ccccc4)c3O)cc2c1Cl | 0.49 µM | 1.3 µM | 65 µM | 5.2 µM | 4.7 µM | 5.5 µM | Ki [1]: 3.3 µM |
| N=C(N)c1cc2cc(-c3cccc(-c4ccccc4)c3O)[nH]c2cc1O |  | 1.3 µM | > 75 µM | > 75 µM | 50 µM | > 75 µM |  |
| N=C(N)c1ccc2[nH]c(-c3cccc(-c4ccccc4)c3O)cc2c1 |  | 0.0019 µM |  |  | 0.13 µM | 0.16 µM | Vd [3]: 1.56 L/kg; half-life [4]: 1.7 h; MRT [5]: 1.77 h; clearance [6]: 121 mL/min/kg; Vd [7]: 11.9 L/kg; AUC (Rattus norvegicus [8]): 0.4 µM·h |
| N=C(N)c1cc2cc(-c3cccc(-c4ccccc4)c3O)[nH]c2cc1Cl |  |  |  |  |  |  | AUC (Rattus norvegicus [9]): 1.42 µM·h; clearance [10]: 59 mL/min/kg; half-life [11]: 3.15 h; MRT [12]: 2.17 h; Vd [13]: 0.346 L/kg; Vd [14]: 7.7 L/kg |
| COc1cc2[nH]c(-c3cccc(-c4ccccc4)c3O)cc2cc1C(=N)N | 0.36 µM | 0.6 µM | > 75 µM | 26 µM | 14 µM | 16 µM |  |
| N=C(N)c1cc2cc(-c3cccc(-c4ccccc4)c3O)[nH]c2cc1F |  | 0.11 µM | 7.5 µM |  | 1.1 µM | 0.75 µM |  |
